Activity calls are given as the source filed them.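 The calls were made as follows: active = nuclear translocation activity above 50% at 5 µM, with a well cell count of 50 or more; inconclusive = wells under 50 cells across six images, flagged as toxic; inactive = the rest.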
test system: HeLa beta-catenin nuclear translocation, immunofluorescence imaging; assay: modulators of beta-catenin nuclear translocation, primary screen, imaging, HeLa cells, immunofluorescence, high-content (AID 1665)
Outline: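 Technique: fluorescence imaging of beta-catenin antibody stain plus DAPI / Material: human HeLa cell line / Incubation: compound treatment 24 h, 37°C, 5% CO2 / Read-out basis: % activation of per-cell nuclear versus cytoplasmic median beta-catenin signal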

Question: How did the EC50, beta-catenin nuclear translocation induction (lower = more potent) turn out when CCN(CC)c1ccc(/C=C/c2cc(-c3ccccc3)c3ccccc3n2)cc1 was run?
Answer: 2.56 µM

Question: How did the EC50, beta-catenin nuclear translocation induction (lower = more potent) turn out when Cc1ccc(NC(=O)Nc2ccnc(-c3cccnc3)n2)cc1 was run?
Answer: > 20 µM (inactive)

Question: Which EC50, beta-catenin nuclear translocation induction (lower = more potent) does the source give for Cn1c(-c2ccccc2)cc2c3no[n+]([O-])c3ccc21 here?
Answer: > 20 µM (inactive)

Question: Which EC50, beta-catenin nuclear translocation induction (lower = more potent) does the source give for Cn1c(O)c(/C=C/C=Nc2ccccc2)c(=O)n(C)c1=S here?
Answer: > 20 µM (inactive)

Question: With COc1ccc2nc3c(cc2c1)c(NC(=O)c1cccs1)nn3CC(C)C as the molecule, how does the EC50, beta-catenin nuclear translocation induction (lower = more potent) read?
Answer: > 20 µM (inactive)

Question: How did the EC50, beta-catenin nuclear translocation induction (lower = more potent) turn out when CCN1/C(=C/C=C/C=C/c2sc3ccccc3[n+]2CC)Sc2ccccc21 was run?
Answer: 3.73 µM

Question: How did the EC50, beta-catenin nuclear translocation induction (lower = more potent) turn out when CCOC(=O)/C(=C/C=C1\Sc2cc(OCC)c(OCC)cc2N1CC)C(C)=O was run?
Answer: > 20 µM (inactive)

Question: Which EC50, beta-catenin nuclear translocation induction (lower = more potent) does the source give for COC(=O)c1[nH]c2ccc(Br)cc2c1NC(=O)CN1CCN(C2CCCCC2)CC1 here?
Answer: 3.85 µM

Question: CN1\C(=C/C=C/C=C/C=[N+](C)C)C(C)(C)c2ccccc21 was tested. Which EC50, beta-catenin nuclear translocation induction (lower = more potent) did it give?
Answer: 9.2 µM

Question: With CCCCn1c(O)c(/C=C/C=C/C=Nc2ccccc2)sc1=S as the molecule, how does the EC50, beta-catenin nuclear translocation induction (lower = more potent) read?
Answer: 8.79 µM

Question: For CCC(/C=C1\Sc2ccc(OC)cc2N1CCO)=C\c1sc2ccc(OC)cc2[n+]1CCO, which EC50, beta-catenin nuclear translocation induction (lower = more potent) is on record?
Answer: > 20 µM (inactive)

Question: Which EC50, beta-catenin nuclear translocation induction (lower = more potent) does the source give for Cc1cc(NCCOCCO)n2ncc(-c3ccc(Cl)cc3)c2n1 here?
Answer: 8.01 µM

Question: CCN1/C(=C/c2ccc3cc(C)ccc3[n+]2C)Sc2ccc3sccc3c21 was tested. Which EC50, beta-catenin nuclear translocation induction (lower = more potent) did it give?
Answer: > 20 µM (inactive)

Question: For CCN1/C(=C/C=C/c2oc3ccc4ccccc4c3[n+]2CC)Oc2ccc3ccccc3c21, which EC50, beta-catenin nuclear translocation induction (lower = more potent) is on record?
Answer: 5.18 µM

Question: For O=C1NC(=O)C(=C/C=C/c2coc3ccc(Br)cc3c2=O)C(=O)N1, which EC50, beta-catenin nuclear translocation induction (lower = more potent) is on record?
Answer: > 20 µM (inactive)

Question: Which EC50, beta-catenin nuclear translocation induction (lower = more potent) does the source give for O=c1ccc2[n+]([O-])c3ccc(O)cc3oc-2c1 here?
Answer: 7.27 µM

Question: For CC1=CC(C)C(COC(N)=O)(COC(N)=O)C(C)C1 (stereo not given), which EC50, beta-catenin nuclear translocation induction (lower = more potent) is on record?
Answer: 4.49 µM

Question: How did the EC50, beta-catenin nuclear translocation induction (lower = more potent) turn out when Cn1c2ccccc2c(=O)c2c(=O)n(Cc3ccco3)c(COc3ccccc3)nc21 was run?
Answer: > 16 µM (inactive)

Question: How did the EC50, beta-catenin nuclear translocation induction (lower = more potent) turn out when Cc1ccc2nc(/C(C#N)=C\c3ccc([N+](=O)[O-])o3)[nH]c2c1 was run?
Answer: 9.06 µM

Question: With CCOC(=O)N1CCN(C(=O)c2cc(-c3ccc(OCC)cc3)nc3ccccc23)CC1 as the molecule, how does the EC50, beta-catenin nuclear translocation induction (lower = more potent) read?
Answer: 2.06 µM

Question: For C=CC[C@H]1CC(Cc2ccccc2)=C[C@H](CC=C)N1, which EC50, beta-catenin nuclear translocation induction (lower = more potent) is on record?
Answer: 0.77 µM

Question: With C=CCC1C=C(Cc2ccccc2)CC(CC=C)N1 (stereo not given) as the molecule, how does the EC50, beta-catenin nuclear translocation induction (lower = more potent) read?
Answer: > 20 µM (inactive)

Question: How did the EC50, beta-catenin nuclear translocation induction (lower = more potent) turn out when O=C(CSc1ncnc2nc[nH]c12)NCCc1ccccc1 was run?
Answer: 1.75 µM

Question: Oc1c(/C=C/C=C/C=Nc2ccccc2)sc(=S)n1Cc1ccccc1 was tested. Which EC50, beta-catenin nuclear translocation induction (lower = more potent) did it give?
Answer: > 20 µM (inactive)

Question: How did the EC50, beta-catenin nuclear translocation induction (lower = more potent) turn out when CCN1C(c2ccccc2)=C(c2ccccc2)S/C1=C/C=C1\SC(=S)N(C)C1=O was run?
Answer: 0.56 µM

Question: Which EC50, beta-catenin nuclear translocation induction (lower = more potent) does the source give for CC[n+]1c(/C=C/C=C/N(C(C)=O)c2ccccc2)sc2ccccc21 here?
Answer: 8.42 µM

Question: CN1C(=O)/C(=C/c2ccc(N3CCCCCC3)o2)C(=O)NC1=S was tested. Which EC50, beta-catenin nuclear translocation induction (lower = more potent) did it give?
Answer: 2.9 µM

Question: COc1ccc(/C=C(/NC(=O)c2cccc([N+](=O)[O-])c2)C(=O)O)cc1OC was tested. Which EC50, beta-catenin nuclear translocation induction (lower = more potent) did it give?
Answer: > 20 µM (inactive)

Question: How did the EC50, beta-catenin nuclear translocation induction (lower = more potent) turn out when CCC(/C=C1\Sc2ccc(OC)cc2N1CC)=C\c1sc2ccc(OC)cc2[n+]1CCCS(=O)(=O)[O-] was run?
Answer: 4.19 µM

Question: With CCN1C(=O)/C(=C/C=C2/Sc3ccccc3N2CCO)SC1=S as the molecule, how does the EC50, beta-catenin nuclear translocation induction (lower = more potent) read?
Answer: > 20 µM (inactive)

Source: PubChem BioAssay AID1665 (Sanford-Burnham Center for Chemical Genomics, 2009)
